Experimental data: ChEMBL document CHEMBL4017489, “Design, Synthesis, and Evaluation of New Selective NM23-H2 Binders as c-MYC Transcription Inhibitors via Disruption of the NM23-H2/G-Quadruplex Interaction” (J Med Chem, 2017)
Calls of active or inactive are those of the source. The calls are words filed in the database; no cut-off is given here.

Legend:
[1] = Binding affinity to Htg21 telomeric G-quadruplex DNA (unknown origin) at 40 uM after 30 mins by SPR analysis
SiHa [2] = assay: Cell cycle arrest in human SiHa cells assessed as accumulation at G2/M phase at 2 uM after 6 hrs by propidium iodide staining based flow cytometry (reference value: 39 %); type: functional
Method in brief: (§1)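 SiHa cells (2.0 × 10^5 per well) plated 24 h, then exposed to 2 μM compound or left untreated for 3, 6, 9, 12, 24, 36 or 48 h. Cells washed in PBS, fixed overnight in ice-cold 70% ethanol, treated with 20 μg/mL RNase A for 30 min at 37 °C, stained with PI, and read by flow cytometry at 488 nm. Phase percentages compared with untreated control; at least three experiments.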

SiHa [3] = assay: Antitumor activity against human SiHa cells xenografted in BALB/C nude mouse assessed as tumor weight at 5 mg/kg, ip administered daily after 3 weeks (reference value: 511.6 mg); type: functional
[4] = biological target: Nucleoside diphosphate kinase B (Homo sapiens, UniProt P22392, G113F); assay: Binding affinity to N-terminal NT-647-NHS labeled NM23-H2 G113F mutant (unknown origin) after 30 mins by MST analysis
Sequence of Nucleoside diphosphate kinase B (Homo sapiens, UniProt P22392, G113F) (P22392 whole entry G113F): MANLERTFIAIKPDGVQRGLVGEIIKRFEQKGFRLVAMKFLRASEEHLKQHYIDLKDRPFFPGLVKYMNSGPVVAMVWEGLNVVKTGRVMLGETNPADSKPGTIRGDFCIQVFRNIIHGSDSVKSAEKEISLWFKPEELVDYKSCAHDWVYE

SiHa [5] = assay: Cell cycle arrest in human SiHa cells assessed as accumulation at S phase at 2 uM after 9 hrs by propidium iodide staining based flow cytometry (reference value: 13 %); type: functional; method in brief: as §1
SiHa [6] = assay: Cell cycle arrest in human SiHa cells assessed as accumulation at S phase at 2 uM after 12 hrs by propidium iodide staining based flow cytometry (reference value: 13 %); type: functional; method in brief: as §1
[7] = Induction of apoptosis in mouse primary mesangial cells at 0.5 to 2 uM after 48 hrs by Annexin V-FITC/propidium iodide based flow cytometric analysis; details: primary mesangial cell
Method in brief: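 Primary cultured mouse mesangial cells treated at the same concentrations as SiHa cells. Stained with annexin V-FITC and PI and analysed by flow cytometry.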

SiHa [8] = assay: Cell cycle arrest in human SiHa cells assessed as accumulation at G0/G1 phase at 2 uM after 3 hrs by propidium iodide staining based flow cytometry (reference value: 48%); type: functional
Method in brief: (§2)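 SiHa cells plated 24 h, treated at 2 μM for 3–48 h; fixed in ice-cold 70% ethanol overnight, RNase A 20 μg/mL 37 °C 30 min, PI-stained, flow cytometry at 488 nm; phase percentages quantified; at least three experiments.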

SiHa [9] = assay: Cell cycle arrest in human SiHa cells assessed as accumulation at G2/M phase at 2 uM after 36 hrs by propidium iodide staining based flow cytometry (reference value: 39 %); type: functional; method in brief: as §1
[10] = tested on: Nucleoside diphosphate kinase B (Homo sapiens), P22392 [F60A]; assay: Binding affinity to NM23-H2 F60A mutant (unknown origin) up to 50 uM by SPR analysis
Sequence of Nucleoside diphosphate kinase B (Homo sapiens), P22392 [F60A] (P22392 whole entry F60A): as the sequence (P22392 whole entry G113F) above, with F60A, F113G counted along it

[11] = Antiproliferative activity against mouse primary mesangial cells at 4 uM up to 100 hrs by real-time cellular activity assay; type: cell-based; details: primary mesangial cell
Method in brief: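 Impedance-based real-time cell analysis at 37 °C, 5% CO2: 100 μL of 20 000 cells/mL added over medium background, settled 20 min, dosed after 24 h; read every 2 min for 2 h, then every 15 min to end; three repeats.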

SiHa [12] = assay: Cell cycle arrest in human SiHa cells assessed as accumulation at G0/G1 phase at 2 uM after 24 hrs by propidium iodide staining based flow cytometry (reference value: 48 %); type: functional; method in brief: as §2
SiHa [13] = assay: Anticlonogenic activity against human SiHa cells up to 0.5 uM after 14 days by crystal violet staining based assay; type: functional, cell-based
Method in brief: (§3)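 Colony formation: SiHa cells and primary cultured mouse mesangial cells exposed to 0.5, 0.25, 0.125, 0.0625 and 0.03125 μM for 14 days, DMSO as negative control; three repeats.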

[14] = tested on: Nucleoside diphosphate kinase B (Homo sapiens), P22392 [F60A]; assay: Binding affinity to N-terminal NT-647-NHS labeled NM23-H2 F60A mutant (unknown origin) up to 50 uM by SPR analysis
SiHa [15] = assay: Induction of apoptosis in human SiHa cells assessed as late apoptotic cells at 1 uM after 48 hrs by Annexin V-FITC/propidium iodide based flow cytometric analysis (reference value: 0.7 %); type: functional
SiHa [16] = assay: Cell cycle arrest in human SiHa cells assessed as accumulation at G2/M phase at 2 uM after 9 hrs by propidium iodide staining based flow cytometry (reference value: 39 %); type: functional; method in brief: as §1
SiHa [17] = assay: Induction of apoptosis in human SiHa cells assessed as necrotic cells at 0.5 uM after 48 hrs by Annexin V-FITC/propidium iodide based flow cytometric analysis (reference value: 0.3%); type: functional
[18] = biological target: T1, Nucleoside diphosphate kinase B (Homo sapiens, UniProt P22392, D54A); assay: Binding affinity to NM23-H2 D54A mutant (unknown origin) by SPR analysis
T1 sequence (P22392 whole entry D54A): as the sequence (P22392 whole entry G113F) above, with D54A, F113G counted along it

SiHa [19] = assay: Cell cycle arrest in human SiHa cells assessed as accumulation at G0/G1 phase at 2 uM after 36 hrs by propidium iodide staining based flow cytometry (reference value: 48 %); type: functional; method in brief: as §2
[20] = biological target: T1, Nucleoside diphosphate kinase B; assay: Binding affinity to N-terminal NT-647-NHS labeled NM23-H2 D54A mutant (unknown origin) after 30 mins by MST analysis
SiHa [21] = assay: Antitumor activity against human SiHa cells xenografted in BALB/C nude mouse assessed as tumor growth inhibition at 2.5 to 5 mg/kg, ip administered daily; type: functional, organism-based; details: TDE = time-dependent effect
Method in brief: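 SiHa cells implanted in the right armpit of BALB/C-nu/nu mice. At a tumour size of about 50 mm3, mice were randomised (n = 8/group) to vehicle, 2.5 or 5.0 mg/kg compound, or doxorubicin 1.0 mg/kg, given ip daily for 3 weeks. Tumour volume was followed, then tumours were excised and weighed and body weight recorded. Mean ± SEM, t test against vehicle.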

[22] = biological target: T2, Nucleoside diphosphate kinase B (Homo sapiens, UniProt P22392, H118F); assay: Binding affinity to N-terminal NT-647-NHS labeled NM23-H2 H118F mutant (unknown origin) after 30 mins by MST analysis
T2 sequence (P22392 whole entry H118F): as the sequence (P22392 whole entry G113F) above, with F113G, H118F counted along it

SiHa [23] = assay: Induction of apoptosis in human SiHa cells assessed as early apoptotic cells at 2 uM after 48 hrs by Annexin V-FITC/propidium iodide based flow cytometric analysis (reference value: 1.4 %); type: functional
[24] = biological target: T2, Nucleoside diphosphate kinase B; assay: Binding affinity to NM23-H2 H118F mutant (unknown origin) by SPR analysis
[25] = Anticlonogenic activity against mouse primary mesangial cells at 0.03125 to 0.5 uM after 14 days by crystal violet staining based assay; type: ADME; details: primary mesangial cell, 336 h; method in brief: as §3
SiHa [26] = assay: Cell cycle arrest in human SiHa cells assessed as accumulation at S phase at 2 uM after 24 hrs by propidium iodide staining based flow cytometry (reference value: 13 %); type: functional; method in brief: as §1
[27] = Binding affinity to biotin-labeled 18-mer duplex DNA hairpin (unknown origin) at 40 uM after 30 mins by SPR analysis
SiHa [28] = assay: Induction of apoptosis in human SiHa cells assessed as late apoptotic cells at 0.5 uM after 48 hrs by Annexin V-FITC/propidium iodide based flow cytometric analysis (reference value: 0.7 %); type: functional

With `CN(C)CCCNc1cc2nc3n(c(=O)c2cc1F)CC/C3=C\c1ccc(OCc2ccccc2)cc1O` as the compound, how does the Activity [1] read?
The Activity was “inactive”.

And the Activity (SiHa [2])?
Its Activity is 26%.

What about the Activity (SiHa [3]) of the same compound?
The Activity was 180.1 mg.

And the Kd [4]?
The Kd was 13.5 µM.

What about the Activity (SiHa [5]) of the same compound?
Its Activity is 12%.

What about the Activity (SiHa [6]) of the same compound?
Its Activity is 11%.

What about the Activity [7] of the same compound?
Its Activity is “Non-Toxic”.

And the Activity (SiHa [8])?
The Activity was 51%.

What about the Activity (SiHa [9]) of the same compound?
The Activity was 0%.

What about the Activity [10] of the same compound?
The Activity was “inactive”.

And the Activity [11]?
The Activity was “Toxic”.

And the Activity (SiHa [12])?
The Activity was 22%.

What about the Activity (SiHa [13]) of the same compound?
The Activity was “Active”.

And the Activity [14]?
Its Activity is “inactive”.

What about the Activity (SiHa [15]) of the same compound?
Its Activity is 10.6%.

What about the Activity (SiHa [16]) of the same compound?
Its Activity is 21%.

What about the Activity (SiHa [17]) of the same compound?
The Activity was 0.3%.

And the Kd [18]?
The Kd was 18.4 µM.

And the Activity (SiHa [19])?
The Activity was 1%.

What about the Kd [20] of the same compound?
Its Kd is 4.6 µM.

What about the TGI (SiHa [21]) of the same compound?
The TGI was “Tde”.

What about the Kd [22] of the same compound?
The Kd was 7.7 µM.

And the Activity (SiHa [23])?
The Activity was 4.8%.

And the Kd [24]?
The Kd was 47 µM.

What about the Activity [25] of the same compound?
Its Activity is “Non-Toxic”.

What about the Activity (SiHa [26]) of the same compound?
Its Activity is 6%.

And the Activity [27]?
Its Activity is “inactive”.

And the Activity (SiHa [28])?
The Activity was 5.1%.
